# Experimental data taken from ChEMBL document CHEMBL4828713, “DNA-Encoded Library Hit Confirmation: Bridging the Gap Between On-DNA and Off-DNA Chemistry” (ACS Med Chem Lett, 2021).
# What was measured:
# [1] = target: T1, Receptor-interacting serine/threonine-protein kinase 2 (Homo sapiens, UniProt O43353); test: Inhibition of RIP2 (unknown origin) by biochemical assay
# [2] = target: T1, Receptor-interacting serine/threonine-protein kinase 2; test: Relative binding affinity to RIP2 (unknown origin) by affinity selection mass spectrometry analysis
# Summary of the method: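 Test material was freed from the DNA headpiece by cleaving the tetrahydropyranyl linker with 0.1% formic acid at 60 °C for 1 h. The released compound was then tested by affinity selection mass spectrometry, and binding was expressed as relative binding affinity (%RBA).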
# [3] = target: Vascular endothelial growth factor receptor 2 (Homo sapiens, UniProt P35968); test: Inhibition of VEGFR2 (unknown origin)
# [4] = target: Epidermal growth factor receptor (Homo sapiens, UniProt P00533); test: Inhibition of EGFR (unknown origin)
# TGF-beta receptor type-1 = target: T2, TGF-beta receptor type-1 (Homo sapiens, UniProt P36897); test: Inhibition of ALK5 (unknown origin)
# T2 sequence (P36897 whole entry): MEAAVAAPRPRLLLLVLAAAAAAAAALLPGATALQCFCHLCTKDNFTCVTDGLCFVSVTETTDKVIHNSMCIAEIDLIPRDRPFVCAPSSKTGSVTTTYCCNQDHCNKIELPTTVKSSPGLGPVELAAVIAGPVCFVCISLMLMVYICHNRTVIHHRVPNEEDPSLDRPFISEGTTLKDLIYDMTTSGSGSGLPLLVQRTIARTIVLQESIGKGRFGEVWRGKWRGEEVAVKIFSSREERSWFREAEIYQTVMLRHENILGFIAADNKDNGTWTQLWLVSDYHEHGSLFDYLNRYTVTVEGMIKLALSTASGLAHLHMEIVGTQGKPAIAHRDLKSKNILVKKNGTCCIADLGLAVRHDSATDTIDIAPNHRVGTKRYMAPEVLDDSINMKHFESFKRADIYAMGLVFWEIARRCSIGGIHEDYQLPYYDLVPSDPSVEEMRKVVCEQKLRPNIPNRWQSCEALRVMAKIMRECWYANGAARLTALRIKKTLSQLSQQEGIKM
# [5] = target: T1, Receptor-interacting serine/threonine-protein kinase 2; test: Inhibition of RIP2 (unknown origin)
# [6] = target: T1, Receptor-interacting serine/threonine-protein kinase 2; test: Inhibition of RIP2 (unknown origin) by fluorescence polarization based binding assay
# T1 sequence (O43353 whole entry): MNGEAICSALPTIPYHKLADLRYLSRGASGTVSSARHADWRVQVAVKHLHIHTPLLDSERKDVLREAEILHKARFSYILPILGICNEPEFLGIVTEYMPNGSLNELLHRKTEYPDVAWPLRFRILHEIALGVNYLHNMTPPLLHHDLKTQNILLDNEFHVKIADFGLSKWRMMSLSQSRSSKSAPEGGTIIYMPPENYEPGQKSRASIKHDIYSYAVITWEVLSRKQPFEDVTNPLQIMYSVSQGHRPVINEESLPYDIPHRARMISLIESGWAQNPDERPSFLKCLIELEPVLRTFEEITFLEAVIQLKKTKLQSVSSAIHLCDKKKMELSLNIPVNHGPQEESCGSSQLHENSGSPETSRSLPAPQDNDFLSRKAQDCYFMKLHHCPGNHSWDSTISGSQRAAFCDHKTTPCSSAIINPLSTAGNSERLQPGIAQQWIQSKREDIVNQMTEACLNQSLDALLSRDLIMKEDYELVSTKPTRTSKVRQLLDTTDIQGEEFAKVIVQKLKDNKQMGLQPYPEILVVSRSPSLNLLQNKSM
# Epidermal growth factor receptor, sequence (P00533 whole entry): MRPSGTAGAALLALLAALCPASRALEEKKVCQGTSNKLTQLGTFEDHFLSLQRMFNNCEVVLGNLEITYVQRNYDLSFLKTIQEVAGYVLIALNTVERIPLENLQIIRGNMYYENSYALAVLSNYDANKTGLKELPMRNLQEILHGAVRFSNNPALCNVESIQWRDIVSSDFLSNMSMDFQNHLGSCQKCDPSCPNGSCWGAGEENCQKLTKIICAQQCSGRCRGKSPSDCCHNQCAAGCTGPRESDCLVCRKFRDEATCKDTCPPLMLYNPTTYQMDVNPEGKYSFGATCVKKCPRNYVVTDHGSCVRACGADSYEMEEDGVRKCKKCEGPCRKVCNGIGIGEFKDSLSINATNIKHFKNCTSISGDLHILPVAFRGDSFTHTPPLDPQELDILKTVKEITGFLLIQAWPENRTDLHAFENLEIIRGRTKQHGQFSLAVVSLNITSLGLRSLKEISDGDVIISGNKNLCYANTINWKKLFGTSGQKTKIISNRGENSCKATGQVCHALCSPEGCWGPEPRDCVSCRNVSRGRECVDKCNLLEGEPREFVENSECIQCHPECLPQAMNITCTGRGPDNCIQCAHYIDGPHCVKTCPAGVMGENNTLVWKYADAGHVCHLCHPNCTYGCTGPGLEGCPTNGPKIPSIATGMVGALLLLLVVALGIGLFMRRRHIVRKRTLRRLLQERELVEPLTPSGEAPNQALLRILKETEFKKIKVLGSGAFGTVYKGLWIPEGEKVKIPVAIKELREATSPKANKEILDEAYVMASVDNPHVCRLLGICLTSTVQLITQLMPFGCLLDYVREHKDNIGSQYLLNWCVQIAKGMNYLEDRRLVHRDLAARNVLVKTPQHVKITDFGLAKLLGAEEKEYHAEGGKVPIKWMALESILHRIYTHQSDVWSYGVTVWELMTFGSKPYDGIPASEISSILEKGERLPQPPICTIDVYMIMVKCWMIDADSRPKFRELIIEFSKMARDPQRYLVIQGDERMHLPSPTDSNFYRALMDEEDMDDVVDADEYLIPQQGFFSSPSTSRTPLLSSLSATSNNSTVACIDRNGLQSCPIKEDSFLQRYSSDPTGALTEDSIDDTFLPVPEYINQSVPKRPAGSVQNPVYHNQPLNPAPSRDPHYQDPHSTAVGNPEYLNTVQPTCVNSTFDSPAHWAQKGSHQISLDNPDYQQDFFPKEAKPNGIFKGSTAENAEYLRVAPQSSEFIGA
# Vascular endothelial growth factor receptor 2, sequence (P35968 whole entry): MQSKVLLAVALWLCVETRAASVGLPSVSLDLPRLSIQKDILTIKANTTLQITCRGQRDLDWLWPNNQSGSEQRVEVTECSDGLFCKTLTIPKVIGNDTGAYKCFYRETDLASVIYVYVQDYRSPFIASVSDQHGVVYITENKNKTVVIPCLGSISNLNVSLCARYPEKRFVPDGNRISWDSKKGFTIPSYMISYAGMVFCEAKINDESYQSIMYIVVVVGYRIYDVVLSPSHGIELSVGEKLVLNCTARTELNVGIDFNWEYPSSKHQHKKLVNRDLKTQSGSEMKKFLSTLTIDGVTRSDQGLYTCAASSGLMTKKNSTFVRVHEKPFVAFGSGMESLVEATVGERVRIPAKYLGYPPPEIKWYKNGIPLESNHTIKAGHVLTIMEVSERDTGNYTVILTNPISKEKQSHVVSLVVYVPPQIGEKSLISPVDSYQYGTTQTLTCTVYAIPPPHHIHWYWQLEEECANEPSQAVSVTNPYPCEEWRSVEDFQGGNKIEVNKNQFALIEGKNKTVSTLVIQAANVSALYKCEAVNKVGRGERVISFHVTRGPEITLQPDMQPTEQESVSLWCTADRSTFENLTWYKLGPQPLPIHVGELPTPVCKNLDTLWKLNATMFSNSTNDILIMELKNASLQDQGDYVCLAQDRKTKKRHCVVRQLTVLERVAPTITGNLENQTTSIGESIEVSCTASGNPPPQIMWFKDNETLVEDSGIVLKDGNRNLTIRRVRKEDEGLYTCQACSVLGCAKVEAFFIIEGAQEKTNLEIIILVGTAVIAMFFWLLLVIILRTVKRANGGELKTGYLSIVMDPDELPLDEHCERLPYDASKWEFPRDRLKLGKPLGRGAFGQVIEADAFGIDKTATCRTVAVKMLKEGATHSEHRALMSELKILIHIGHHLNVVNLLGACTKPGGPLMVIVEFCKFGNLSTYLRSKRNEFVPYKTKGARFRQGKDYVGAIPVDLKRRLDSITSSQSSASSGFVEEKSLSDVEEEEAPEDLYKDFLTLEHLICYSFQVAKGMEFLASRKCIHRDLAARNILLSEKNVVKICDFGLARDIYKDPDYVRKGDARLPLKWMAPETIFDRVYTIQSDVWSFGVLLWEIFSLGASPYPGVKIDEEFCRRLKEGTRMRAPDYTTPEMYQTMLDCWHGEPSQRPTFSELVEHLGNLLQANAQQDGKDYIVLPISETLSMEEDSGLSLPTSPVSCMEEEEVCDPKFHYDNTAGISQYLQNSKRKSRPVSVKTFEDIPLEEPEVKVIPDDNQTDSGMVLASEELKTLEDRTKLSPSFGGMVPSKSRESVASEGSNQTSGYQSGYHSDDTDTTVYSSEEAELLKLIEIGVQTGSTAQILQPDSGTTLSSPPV
smiles,measurement,setting,value
COCCNC(=O)c1cc(CNc2ccc(Cl)c(O)c2)cc(-c2ccc3c(Nc4ccc(Cl)c(O)c4)ccnc3c2)c1,IC50,[1],6 nM
COCCn1c(-c2cnc(-c3ccc(Cl)cc3)[nH]2)nc2cc(C(=O)NCCO)ccc21,RBA,[2],30%
Oc1cc(Nc2ccnc3cc(-c4ccccc4)ccc23)ccc1Cl,IC50,[3],< 1 nM
same,IC50,[4],100 nM
same,IC50,TGF-beta receptor type-1,79 nM
same,IC50,[5],6 nM
COCCNC(=O)c1cc(CNc2ccc(Cl)c(O)c2)cc(-c2ccc3c(Cl)ccnc3c2)c1,IC50,[6],> 50000 nM
c1ccc(-c2ccc3c(Nc4ccc5scnc5c4)ccnc3c2)cc1,IC50,[3],16 nM
same,IC50,[4],2500 nM
same,IC50,TGF-beta receptor type-1,2500 nM
same,IC50,[5],16 nM
NC(=O)c1cc(C=O)cc(-c2ccc3c(Nc4ccc5scnc5c4)ccnc3c2)c1,RBA,[2],70%
NC(=O)c1cc(CNc2ccc3scnc3c2)cc(-c2ccc3c(Nc4ccc5scnc5c4)ccnc3c2)c1,RBA,[2],58%
